Holding throughout (type): functional
Assay [1] deals with MCF7. As to the kind of experiment: Cytotoxicity against human MCF7 cells assessed as cell growth at 10 uM after 48 hrs by SRB assay relative to control. The following applies: MCF7, 48 h, read-out: Activity. An outline of the steps:
(§1)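 Single-dose NCI screen. Compound was added at 1 × 10^-5 M and cultures were incubated 48 h. End point was sulforhodamine B protein staining, reported as percent growth of treated cells versus untreated control cells.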
(In SRB staining, fixed cells bind dye roughly in proportion to their protein.)

The test system of assay [2] is MCF7. As to the kind of experiment: Growth inhibition of human MCF7 cells at 10 uM after 48 hrs by SRB assay relative to control. The following applies: MCF7, 48 h, read-out: GI. An outline of the steps: (§2)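 NCI single-dose primary screen: compound added at 1 × 10⁻⁵ M, cultures incubated 48 h. Protein stained with sulforhodamine B. Result given as percent growth of treated cells relative to untreated controls, where negative values mean cell kill.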

Assay [3] relates to UO-31. Kind of assay: Cytotoxicity against human UO31 cells assessed as cell growth at 10 uM after 48 hrs by SRB assay relative to control. The following applies: UO-31, 48 h, read-out: Activity. An outline of the steps:
as §2

Assay [4] concerns UO-31. Kind of assay: Growth inhibition of human UO31 cells at 10 uM after 48 hrs by SRB assay relative to control. The following applies: UO-31, 48 h, read-out: GI. The gist of the method:
as §2

The test system of another assay is NCI-H322M. Kind of assay: Cytotoxicity against human NCI-H322M cells assessed as cell growth at 10 uM after 48 hrs by SRB assay relative to control. The following applies: read-out: Activity. An outline of the steps:
as §1

The test system of assay [5] is NCI-H522. Kind of assay: Growth inhibition of human NCI-H522 cells at 10 uM after 48 hrs by SRB assay relative to control. The following applies: NCI-H522, 48 h, read-out: GI. The gist of the method:
as §2

Assay [6] relates to NCI-H522. Kind of assay: Cytotoxicity against human NCI-H522 cells assessed as cell growth at 10 uM after 48 hrs by SRB assay relative to control. The following applies: NCI-H522, 48 h, read-out: Activity. An outline of the steps:
as §1

For another assay, the system named is IGROV-1. Kind of assay: Growth inhibition of human IGROV1 cells at 10 uM after 48 hrs by SRB assay relative to control. The following applies: IGROV-1, 48 h, read-out: GI. An outline of the steps:
as §2

The test system of a further assay is HOP-92. As to the kind of experiment: Cytotoxicity against human HOP92 cells assessed as cell growth at 10 uM after 48 hrs by SRB assay relative to control. The following applies: HOP-92, 48 h, read-out: Activity. An outline of the steps: as §1
Assay [7] concerns HOP-62. As to the kind of experiment: Cytotoxicity against human HOP62 cells assessed as cell growth at 10 uM after 48 hrs by SRB assay relative to control. The following applies: HOP-62, 48 h, read-out: Activity. The gist of the method:
as §1

Assay [8] deals with HOP-62. As to the kind of experiment: Growth inhibition of human HOP62 cells at 10 uM after 48 hrs by SRB assay relative to control. The following applies: HOP-62, 48 h, read-out: GI. An outline of the steps: as §2
For a further assay, the system named is T47D. As to the kind of experiment: Cytotoxicity against human T47D cells assessed as cell growth at 10 uM after 48 hrs by SRB assay relative to control. The following applies: read-out: Activity. An outline of the steps: as §2

Regarding `Nc1ccccc1-c1nn2c(CCC(=O)c3nc4ccccc4[nH]3)nnc2s1`, the growth at 10 µM in the assay on MCF7 [1] came out at 62%. For the same molecule, the inhibition of growth at 10 µM in the assay with MCF7 [2] was ≤ 32%.

For `NCCCc1nn2c(CCC(=O)c3nc4ccccc4[nH]3)nnc2s1`, in the assay on UO-31 [3], the growth at 10 µM was determined as 73.8%. `O=C(CCc1nnc2sc(COc3ccccc3)nn12)c1nc2ccccc2[nH]1`: the growth at 10 µM in the assay with UO-31 [3] worked out at 64.3%. Moreover, the inhibition of growth at 10 µM with UO-31 [4] was ≤ 32%.

`O=C(CCc1nnc2sc(CCl)nn12)c1nc2ccccc2[nH]1`: the growth at 10 µM in the assay with UO-31 [3] worked out at 83.9%. Take `O=C(CCc1nnc2sc(-c3ccccc3S)nn12)c1nc2ccccc2[nH]1`: the growth at 10 µM with NCI-H322M came out at 73.9%.

Turning to `O=C(CCc1nnc2sc(Cc3ccccc3Cl)nn12)c1nc2ccccc2[nH]1`, in the assay with UO-31 [3], the growth at 10 µM stood at 63%. Besides, the inhibition of growth at 10 µM in the assay on UO-31 [4] was ≤ 32%.

Consider `COc1ccc(-c2nn3c(CCC(=O)c4nc5ccccc5[nH]4)nnc3s2)cc1`, for which, in the assay on UO-31 [3], the growth at 10 µM is 69.6%. In the case of `O=C(CCc1nnc2sc(-c3ccc(O)cc3)nn12)c1nc2ccccc2[nH]1`, the growth at 10 µM with UO-31 [3] was found to be 67.7%. For the same molecule, the inhibition of growth at 10 µM with UO-31 [4] was ≤ 32%. For `O=C(CCc1nnc2n1N=C(O)CS2)c1nc2ccccc2[nH]1`, in the assay on UO-31 [3], the growth at 10 µM turned out to be 79.8%. `NC1=Nn2c(CCC(=O)c3nc4ccccc4[nH]3)nnc2SC1`: the growth at 10 µM with UO-31 [3] was 80.4%. On to `O=C(CCc1nnc2sc(Nc3ccc(Cl)cc3)nn12)c1nc2ccccc2[nH]1`, for which, in the assay with UO-31 [3], the growth at 10 µM is 64.2%. In addition, the inhibition of growth at 10 µM in the assay with UO-31 [4] was ≤ 32%.

Consider `O=C(CCc1nnc2sc(C(c3ccccc3)c3ccccc3)nn12)c1nc2ccccc2[nH]1`, for which the inhibition of growth at 10 µM with NCI-H522 [5] was ≤ 32%. In addition, in the assay on NCI-H522 [6], the growth at 10 µM came out at 30.2%. `C=Cc1nn2c(CCC(=O)c3nc4ccccc4[nH]3)nnc2s1`: the growth at 10 µM in the assay on UO-31 [3] stood at 76.2%. For the molecule `O=C(CCc1nnc2sc(-c3ccccc3O)nn12)c1nc2ccccc2[nH]1`, in the assay on IGROV-1, the inhibition of growth at 10 µM was ≤ 32%. Also, the growth at 10 µM with UO-31 [3] was 51.3%. Consider `C/C=C\c1nn2c(CCC(=O)c3nc4ccccc4[nH]3)nnc2s1`, for which the inhibition of growth at 10 µM in the assay with IGROV-1 was ≤ 32%. Further, the growth at 10 µM in the assay on UO-31 [3] is 54.9%. As for `O=C(CCc1nnc2sc(CS)nn12)c1nc2ccccc2[nH]1`, the growth at 10 µM in the assay on UO-31 [3] is 79.4%. The same measure, in the same setting: the same measure for `O=C(CCc1nnc2sc(CCCl)nn12)c1nc2ccccc2[nH]1`: 80.1%.

For `O=C(CCc1nnc2sc(S)nn12)c1nc2ccccc2[nH]1`, in the assay with UO-31 [3], the growth at 10 µM was 76.6%. Take `O=C(CCc1nnc2n1N=C(Cl)CS2)c1nc2ccccc2[nH]1`: the growth at 10 µM in the assay with UO-31 [3] is 78.9%. On to `O=C(CCc1nnc(S)o1)c1nc2ccccc2[nH]1`, for which, in the assay with HOP-92, the growth at 10 µM was 69.4%. For the molecule `N#CCc1nn2c(CCC(=O)c3nc4ccccc4[nH]3)nnc2s1`, the growth at 10 µM with UO-31 [3] amounted to 75.5%. Consider `CCOC1=Nn2c(CCC(=O)c3nc4ccccc4[nH]3)nnc2SC1`, for which, in the assay with UO-31 [3], the growth at 10 µM was determined as 80.3%. As for `CCOc1nn2c(CCC(=O)c3nc4ccccc4[nH]3)nnc2s1`, the growth at 10 µM in the assay with HOP-62 [7] came out at 28.7%. Also, in the assay on HOP-62 [8], the inhibition of growth at 10 µM was ≤ 32%. Turning to `Cc1nn2c(CCC(=O)c3nc4ccccc4[nH]3)nnc2s1`, in the assay with T47D, the growth at 10 µM was found to be 84.2%.

The values above are taken from ChEMBL document CHEMBL2331220, “Benzimidazole clubbed with triazolo-thiadiazoles and triazolo-thiadiazines: new anticancer agents” (2013).
